Reference: ChEMBL document CHEMBL1128719, “The synthesis, structure-activity, and structure-side effect relationships of a series of 8-alkoxy- and 5-amino-8-alkoxyquinolone antibacterial agents” (J Med Chem, 1995)
In brackets after ≈: the same amount, converted by molar mass.

Tests used:
Escherichia coli [1] = experiment: In vitro antibacterial activity was tested for Escherichia coli H560; assay type: functional
Procedure, shortened: (§1)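 Microtitration (microdilution) MIC determination in μg/mL against a panel of Gram-positive, Gram-negative and anaerobic organisms. Values come from duplicate or triplicate experiments and are stated accurate to ±50%.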

Staphylococcus aureus [2] = experiment: In vitro antibacterial activity was tested for Staphylococcus aureus UC-76; assay type: functional; procedure, shortened: as §1
Bacteroides fragilis = experiment: In vitro antibacterial activity against Bacteroides fragilis BFA; assay type: functional; procedure, shortened: as §1
Streptococcus pyogenes = experiment: In vitro antibacterial activity was tested for Streptococcus pyogenes C203; assay type: functional; procedure, shortened: as §1
Streptococcus pneumoniae = experiment: In vitro antibacterial activity was tested for Streptococcus pneumoniae SV-1; assay type: functional; procedure, shortened: as §1
Cutibacterium acnes = experiment: In vitro antibacterial activity was tested for Propion acnes PA5-1; assay type: functional; procedure, shortened: as §1
Enterobacter cloacae = experiment: In vitro antibacterial activity was tested for Enterobacter cloacae HA2646; assay type: functional
[3] = tested on: Peptoniphilus asaccharolyticus; experiment: In vitro antibacterial activity was tested for Pepto asac PA 3-1; assay type: functional; procedure, shortened: as §1
Escherichia coli [4] = experiment: In vitro antibacterial activity was tested for Escherichia coli Vogel; assay type: functional; procedure, shortened: as §1
Pseudomonas aeruginosa = experiment: In vitro antibacterial activity was tested for Pseudomonas aeruginosa UI-18; assay type: functional; procedure, shortened: as §1
Clostridioides difficile = experiment: In vitro antibacterial activity was tested for Clostridium diff CD1-1; assay type: functional
Klebsiella pneumoniae = experiment: In vitro antibacterial activity was tested for Klebsiella pneumoniae MGH-2; assay type: functional; procedure, shortened: as §1
Enterococcus faecalis = experiment: In vitro antibacterial activity was tested for Streptococcus faecalis MGH-2; assay type: functional; procedure, shortened: as §1
V79 = experiment: Clonogenic cytotoxicity against Chinese hamster V-79 cells; assay type: functional, cell-based; conditions: Cricetulus griseus
Clostridium perfringens = experiment: In vitro antibacterial activity against Clostridium perfringens CP 3-1; assay type: functional
Providencia rettgeri = experiment: In vitro antibacterial activity was tested for Providencia rettgeri H1771; assay type: functional; procedure, shortened: as §1
Staphylococcus aureus [5] = experiment: In vitro antibacterial activity was tested for Staphylococcus aureus H228; assay type: functional; procedure, shortened: as §1

CCOc1c(N2CCC(N)C2)c(F)cc2c(=O)c(C(=O)O)cn(C3CC3)c12 (stereo not drawn)
MIC (Escherichia coli [1]): 0.05 mg/L (≈ 0.133 µM)
MIC (Staphylococcus aureus [2]): 0.013 mg/L (≈ 0.0346 µM)
MIC (Bacteroides fragilis): 1.6 mg/L (≈ 4.26 µM)
MIC (Streptococcus pyogenes): 0.2 mg/L (≈ 0.533 µM)
MIC (Streptococcus pneumoniae): 0.1 mg/L (≈ 0.266 µM)
MIC (Cutibacterium acnes): 3.1 mg/L (≈ 8.26 µM)
MIC (Enterobacter cloacae): 0.1 mg/L (≈ 0.266 µM)
MIC [3]: 0.8 mg/L (≈ 2.13 µM)
MIC (Escherichia coli [4]): 0.05 mg/L (≈ 0.133 µM)
MIC (Pseudomonas aeruginosa): 3.1 mg/L (≈ 8.26 µM)
MIC (Clostridioides difficile): 3.1 mg/L (≈ 8.26 µM)
MIC (Klebsiella pneumoniae): 0.2 mg/L (≈ 0.533 µM)
MIC (Enterococcus faecalis): 0.1 mg/L (≈ 0.266 µM)
IC50 (V79): 210 mg/L (≈ 559 µM)
MIC (Clostridium perfringens): 0.8 mg/L (≈ 2.13 µM)
MIC (Providencia rettgeri): 0.4 mg/L (≈ 1.07 µM)
MIC (Staphylococcus aureus [5]): 0.05 mg/L (≈ 0.133 µM)

NC1CCCN(c2c(F)cc3c(=O)c(C(=O)O)cn(C4CC4)c3c2Cl)C1 (stereo not drawn)
MIC (Bacteroides fragilis): 0.2 mg/L (≈ 0.527 µM)
MIC (Cutibacterium acnes): 0.2 mg/L (≈ 0.527 µM)
MIC [3]: 0.4 mg/L (≈ 1.05 µM)
MIC (Clostridioides difficile): 0.4 mg/L (≈ 1.05 µM)
MIC (Clostridium perfringens): 0.1 mg/L (≈ 0.263 µM)

NC1CCCN(c2nc3c(cc2F)c(=O)c(C(=O)O)cn3C2CC2)C1 (stereo not drawn)
MIC (Bacteroides fragilis): 25 mg/L (≈ 72.2 µM)
MIC (Cutibacterium acnes): 6.3 mg/L (≈ 18.2 µM)
MIC [3]: 6.3 mg/L (≈ 18.2 µM)
MIC (Clostridioides difficile): > 25 mg/L
MIC (Clostridium perfringens): 0.8 mg/L (≈ 2.31 µM)

COc1c(N2CC[C@H](N)C2)c(F)c(N)c2c(=O)c(C(=O)O)cn(C3CC3)c12
MIC (Escherichia coli [1]): 0.05 mg/L (≈ 0.133 µM)
MIC (Staphylococcus aureus [2]): 0.013 mg/L (≈ 0.0345 µM)
MIC (Bacteroides fragilis): 1.6 mg/L (≈ 4.25 µM)
MIC (Streptococcus pyogenes): 0.05 mg/L (≈ 0.133 µM)
MIC (Streptococcus pneumoniae): 0.025 mg/L (≈ 0.0664 µM)
MIC (Cutibacterium acnes): 1.6 mg/L (≈ 4.25 µM)
MIC (Enterobacter cloacae): 0.05 mg/L (≈ 0.133 µM)
MIC [3]: 1.6 mg/L (≈ 4.25 µM)
MIC (Escherichia coli [4]): 0.05 mg/L (≈ 0.133 µM)
MIC (Pseudomonas aeruginosa): 0.8 mg/L (≈ 2.13 µM)
MIC (Clostridioides difficile): 3.1 mg/L (≈ 8.24 µM)
MIC (Klebsiella pneumoniae): 0.1 mg/L (≈ 0.266 µM)
MIC (Enterococcus faecalis): 0.1 mg/L (≈ 0.266 µM)
MIC (Clostridium perfringens): 0.8 mg/L (≈ 2.13 µM)
MIC (Providencia rettgeri): 0.2 mg/L (≈ 0.531 µM)
MIC (Staphylococcus aureus [5]): 0.025 mg/L (≈ 0.0664 µM)

Nc1c(F)c(N2CCCC(N)C2)c(F)c2c1c(=O)c(C(=O)O)cn2C1CC1 (stereo not drawn)
IC50 (V79): 19 mg/L (≈ 50.2 µM)

COc1c(N2CC[C@@H](N)C2)c(F)cc2c(=O)c(C(=O)O)cn(C3CC3)c12
MIC (Escherichia coli [1]): 0.025 mg/L (≈ 0.0692 µM)
MIC (Staphylococcus aureus [2]): 0.025 mg/L (≈ 0.0692 µM)
MIC (Bacteroides fragilis): 0.4 mg/L (≈ 1.11 µM)
MIC (Streptococcus pyogenes): 0.05 mg/L (≈ 0.138 µM)
MIC (Streptococcus pneumoniae): 0.05 mg/L (≈ 0.138 µM)
MIC (Cutibacterium acnes): 0.2 mg/L (≈ 0.553 µM)
MIC (Enterobacter cloacae): 0.025 mg/L (≈ 0.0692 µM)
MIC [3]: 0.4 mg/L (≈ 1.11 µM)
MIC (Escherichia coli [4]): 0.025 mg/L (≈ 0.0692 µM)
MIC (Pseudomonas aeruginosa): 0.8 mg/L (≈ 2.21 µM)
MIC (Clostridioides difficile): 0.8 mg/L (≈ 2.21 µM)
MIC (Klebsiella pneumoniae): 0.025 mg/L (≈ 0.0692 µM)
MIC (Enterococcus faecalis): 0.05 mg/L (≈ 0.138 µM)
MIC (Clostridium perfringens): 0.5 mg/L (≈ 1.38 µM)
MIC (Providencia rettgeri): 0.05 mg/L (≈ 0.138 µM)
MIC (Staphylococcus aureus [5]): 0.05 mg/L (≈ 0.138 µM)

COc1c(N2CCC(N)CC2)c(F)c(N)c2c(=O)c(C(=O)O)cn(C3CC3)c12
MIC (Escherichia coli [1]): 0.05 mg/L (≈ 0.128 µM)
MIC (Staphylococcus aureus [2]): 0.013 mg/L (≈ 0.0333 µM)
MIC (Bacteroides fragilis): 3.1 mg/L (≈ 7.94 µM)
MIC (Streptococcus pyogenes): 0.025 mg/L (≈ 0.064 µM)
MIC (Streptococcus pneumoniae): 0.013 mg/L (≈ 0.0333 µM)
MIC (Cutibacterium acnes): 3.1 mg/L (≈ 7.94 µM)
MIC (Enterobacter cloacae): 0.1 mg/L (≈ 0.256 µM)
MIC [3]: 1.6 mg/L (≈ 4.1 µM)
MIC (Escherichia coli [4]): 0.1 mg/L (≈ 0.256 µM)
MIC (Pseudomonas aeruginosa): 1.6 mg/L (≈ 4.1 µM)
MIC (Clostridioides difficile): 3.1 mg/L (≈ 7.94 µM)
MIC (Klebsiella pneumoniae): 0.2 mg/L (≈ 0.512 µM)
MIC (Enterococcus faecalis): 0.05 mg/L (≈ 0.128 µM)
IC50 (V79): 60 mg/L (≈ 154 µM)
MIC (Clostridium perfringens): 0.8 mg/L (≈ 2.05 µM)
MIC (Providencia rettgeri): 0.4 mg/L (≈ 1.02 µM)
MIC (Staphylococcus aureus [5]): 0.05 mg/L (≈ 0.128 µM)

COc1c(N2CCNCC2)c(F)cc2c(=O)c(C(=O)O)cn(C3CC3)c12
MIC (Escherichia coli [1]): 0.025 mg/L (≈ 0.0692 µM)
MIC (Staphylococcus aureus [2]): 0.05 mg/L (≈ 0.138 µM)
MIC (Bacteroides fragilis): 0.8 mg/L (≈ 2.21 µM)
MIC (Streptococcus pyogenes): 0.1 mg/L (≈ 0.277 µM)
MIC (Streptococcus pneumoniae): 0.1 mg/L (≈ 0.277 µM)
MIC (Cutibacterium acnes): 0.4 mg/L (≈ 1.11 µM)
MIC (Enterobacter cloacae): 0.025 mg/L (≈ 0.0692 µM)
MIC [3]: 3.1 mg/L (≈ 8.58 µM)
MIC (Escherichia coli [4]): 0.05 mg/L (≈ 0.138 µM)
MIC (Pseudomonas aeruginosa): 0.8 mg/L (≈ 2.21 µM)
MIC (Clostridioides difficile): 1.6 mg/L (≈ 4.43 µM)
MIC (Klebsiella pneumoniae): 0.1 mg/L (≈ 0.277 µM)
MIC (Enterococcus faecalis): 0.2 mg/L (≈ 0.553 µM)
MIC (Clostridium perfringens): 0.4 mg/L (≈ 1.11 µM)
MIC (Providencia rettgeri): 0.1 mg/L (≈ 0.277 µM)
MIC (Staphylococcus aureus [5]): 0.2 mg/L (≈ 0.553 µM)

COc1c(N2CCC(CN)CC2)c(F)cc2c(=O)c(C(=O)O)cn(C3CC3)c12
MIC (Escherichia coli [1]): 0.1 mg/L (≈ 0.257 µM)
MIC (Staphylococcus aureus [2]): 0.05 mg/L (≈ 0.128 µM)
MIC (Bacteroides fragilis): 0.8 mg/L (≈ 2.05 µM)
MIC (Streptococcus pyogenes): 0.025 mg/L (≈ 0.0642 µM)
MIC (Streptococcus pneumoniae): 0.025 mg/L (≈ 0.0642 µM)
MIC (Cutibacterium acnes): 0.4 mg/L (≈ 1.03 µM)
MIC (Enterobacter cloacae): 0.1 mg/L (≈ 0.257 µM)
MIC [3]: 0.4 mg/L (≈ 1.03 µM)
MIC (Escherichia coli [4]): 0.1 mg/L (≈ 0.257 µM)
MIC (Pseudomonas aeruginosa): 1.6 mg/L (≈ 4.11 µM)
MIC (Clostridioides difficile): 0.8 mg/L (≈ 2.05 µM)
MIC (Klebsiella pneumoniae): 0.2 mg/L (≈ 0.514 µM)
MIC (Enterococcus faecalis): 0.05 mg/L (≈ 0.128 µM)
IC50 (V79): 94 mg/L (≈ 241 µM)
MIC (Clostridium perfringens): 0.4 mg/L (≈ 1.03 µM)
MIC (Providencia rettgeri): 0.4 mg/L (≈ 1.03 µM)
MIC (Staphylococcus aureus [5]): 0.1 mg/L (≈ 0.257 µM)

COc1c(N2CCCC(N)C2)c(F)cc2c(=O)c(C(=O)O)cn(C3CC3)c12 (stereo not drawn)
MIC (Escherichia coli [1]): 0.05 mg/L (≈ 0.133 µM)
MIC (Staphylococcus aureus [2]): 0.006 mg/L (≈ 0.016 µM)
MIC (Bacteroides fragilis): 0.4 mg/L (≈ 1.07 µM)
MIC (Streptococcus pyogenes): 0.013 mg/L (≈ 0.0346 µM)
MIC (Streptococcus pneumoniae): 0.013 mg/L (≈ 0.0346 µM)
MIC (Cutibacterium acnes): 0.2 mg/L (≈ 0.533 µM)
MIC (Enterobacter cloacae): 0.1 mg/L (≈ 0.266 µM)
MIC [3]: 0.8 mg/L (≈ 2.13 µM)
MIC (Escherichia coli [4]): 0.1 mg/L (≈ 0.266 µM)
MIC (Pseudomonas aeruginosa): 1.6 mg/L (≈ 4.26 µM)
MIC (Clostridioides difficile): 0.8 mg/L (≈ 2.13 µM)
MIC (Klebsiella pneumoniae): 0.2 mg/L (≈ 0.533 µM)
MIC (Enterococcus faecalis): 0.025 mg/L (≈ 0.0666 µM)
MIC (Clostridium perfringens): 0.4 mg/L (≈ 1.07 µM)
MIC (Providencia rettgeri): 0.4 mg/L (≈ 1.07 µM)
MIC (Staphylococcus aureus [5]): 0.05 mg/L (≈ 0.133 µM)

CCOc1c(N2CCCC(N)C2)c(F)cc2c(=O)c(C(=O)O)cn(C3CC3)c12 (stereo not drawn)
MIC (Escherichia coli [1]): 0.2 mg/L (≈ 0.514 µM)
MIC (Staphylococcus aureus [2]): 0.025 mg/L (≈ 0.0642 µM)
MIC (Streptococcus pyogenes): 0.2 mg/L (≈ 0.514 µM)
MIC (Streptococcus pneumoniae): 0.2 mg/L (≈ 0.514 µM)
MIC (Enterobacter cloacae): 0.4 mg/L (≈ 1.03 µM)
MIC (Escherichia coli [4]): 0.2 mg/L (≈ 0.514 µM)
MIC (Pseudomonas aeruginosa): 3.1 mg/L (≈ 7.96 µM)
MIC (Klebsiella pneumoniae): 0.4 mg/L (≈ 1.03 µM)
MIC (Enterococcus faecalis): 0.2 mg/L (≈ 0.514 µM)
IC50 (V79): 210 mg/L (≈ 539 µM)
MIC (Providencia rettgeri): 0.8 mg/L (≈ 2.05 µM)
MIC (Staphylococcus aureus [5]): 0.1 mg/L (≈ 0.257 µM)
